# Measured values from the EternaBench riboswitch data.
# Test system: MS2 coat protein
# Experiment: apparent Kd, MS2 coat protein; higher = weaker binding; RNA-MaP array; theophylline 2 mM where present
# Outline: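 Designs were transcribed by stalled E. coli RNA polymerase on Illumina sequencing-chip clusters. They were titrated with SNAP-549-labelled MS2 coat protein from 0.7 or 1.5 nM, doubling to 3 µM, in 100 mM Tris-HCl pH 7.5, 80 mM KCl, 4 mM MgCl2, BSA, DTT, yeast tRNA and Tween-20, without and then with constant ligand. The apparent Kd is the median of filtered per-cluster fits after normalisation of green signal to red-channel RNA signal and control-cluster median Fmax.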
# [1] = designed as: OFF switch for theophylline, no ligand
# [2] = ligand present: theophylline, designed as: OFF switch for theophylline
# [3] = designed as: ON switch for theophylline, no ligand
# [4] = ligand present: theophylline, designed as: ON switch for theophylline
Sequence,apparent Kd [1],apparent Kd [2],apparent Kd [3],apparent Kd [4]
AUAGUCUAGAGUGAUACCAGACUACAUGAGGAUCACCCAUGUAUCUUUUGGUUAUCAUGUGUCCCUUGGCAGCACGCAUGUAUAG,10.1 nM,24.5 nM,,
UUAGAUAUGACAGAUACCAGCGUGUUAUAAAACAUGAGGAUCACCCAUGUAGUGAUCGAGCGCCCUUGGCAGCUGGUGUGUUUGG,,,69.6 nM,208 nM
AAACUGGGUGUAAAAUAAAUAAUCACUGAUACCAGACUAUGAGAUGUCCCUUGGCAGCAGAAACAUGAGGAUCACCCAUGUAAUA,17.9 nM,21.2 nM,,
CCUGCGUUUCUUUUCUUUCGCAGGAAUGAUACCAGUAGGGAAACCUACCCUUGGCAGCAUGGGACAUGAGGAUCACCCAUGUUAU,,,350 nM,55.1 nM
UCACGUGGGAAUGAUACCAGCCACAUGAGGAUCACCCAUGUGCAUGGUGUGAGCUUCACGGGCCCUUGGCAGCAUUUCAAGUCGC,48 nM,69.5 nM,,
GAGUUCCUGAGAGAUACCAGUGAGGCCACAUGAGGAUCACCCAUGUCCCUCACUCCGGCCCACCCUUGGCAGCUCGAAAGAUAUU,10.9 nM,68.1 nM,,
UGACAUUGCUCAGAUACCAGACAUGAGGAUCACCCAUGUACCAAGAAAACGUACAAUAAUGUCCCUUGGCAGCUGAGCAAUGUCU,101 nM,549 nM,,
AGCGAUAUGCAUGAUACCAGCUACAUGAGGAUCACCCAUGUACGUCAGUAAUGACUGUGUAGCCCUUGGCAGCAUAGAGCAUGUA,25.5 nM,33 nM,,
CAGCACAUGAGGAUCACCCAUGUGAGGGAUACCAGCUCAGGCGUGGGCCCUUGGCAGCUCUCUGGCUGACGAAAGUCAGCCUGUG,,,13.2 nM,16.7 nM
GAUGAACUAUUUGAUACCAGACCACAUGAGGAUCACCCAUGUGAGUUUCGUCCUUAGCCGGUCCCUUGGCAGCAAAUAGUUUAUC,16.9 nM,52.5 nM,,
ACAUGAGGAUCACCCAUGUCUGCCUCGGAUACCAGCGGAAGAAAACGCCCUUGGCAGCCGAACAUGAGGAUCACCCAUGUAGGCU,,,48.2 nM,56.8 nM
AAUUUGUCGGGUGAUACCAGCCUCGGCGCAUCUCGCGCUGAACAUGAGGAUCACCCAUGUGGCCCUUGGCAGCACAUGACAAAUC,,,554 nM,37.3 nM
ACAUGAGGAUCACCCAUGUUCCUCAUUGAUACCAGUGAAUUUAGACGCCCUUGGCAGCGAGUUUUUUUAGAAGAAGUUUUUUUUU,782 nM,1070 nM,,
CGAUCUUUCGAAAGAAGGAUCGAGUCUGAUACCAGAGACGAAAGUCUCCCUUGGCAGCAGUGCCAACAUGAGGAUCACCCAUGUA,,,18.7 nM,21.1 nM
GAUCUGUCGGGUGAUACCAGCCUCGGCGCGUCUCGCGCUGAACAUGAGGAUCACCCAUGUGGCCCUUGGCAGCACAUGACAAAUC,,,574 nM,44.2 nM
AUCGUACCUGGUGAUACCAGCAAGUGAUUAUAACAUGAGGAUCACCCAUGUAAUCAGUGAUGCCCUUGGCAGCAUAAUCGGUACA,,,26.3 nM,21.3 nM
GGGUAAGAUCCGGAUACCAGCGAACAUGAGGAUCACCCAUGUGAAAUAAGAUAGAAUAAACGCCCUUGGCAGCCGAAAUAGAGUU,,,77.3 nM,30.1 nM
ACAUGAGGAUCACCCAUGUUCCUCGCCGAUACCAGUGAAGAAGAACGCCCUUGGCAGCGGAAAGAAUAUUUUGGAGAUGAGAUAU,204 nM,270 nM,,
UAUAUAUAUAGGGAUACCAGCAGAGAAAACGUUUAUCCUAACAUGAGGAUCACCCAUGUAUGCCCUUGGCAGCUUUAUAUAUAUA,22.9 nM,31.2 nM,,
UGUUUGGUGCGCGAGUGUUGGAUAAUUGAUACCAGUGUAGAAGUGCGCCCUUGGCAGCGAAUCCUAACAUGAGGAUCACCCAUGU,,,46.1 nM,57.8 nM
AUUCAUAAUUGGGUAAAUGGAUAGAGUGAUACCAGUCAUAUACAUGACCCUUGGCAGCACAAGGACAUGAGGAUCACCCAUGUCA,,,24.2 nM,16.3 nM
AGAUUACAUGUUUUAAUACGGAAAACUGAUACCAGUGUAUCUAUUCACCCUUGGCAGCAGCAACAUGAGGAUCACCCAUGUAUUA,,,19.2 nM,19.2 nM
UUUUUUAUUAUGGCGUAUCGGAAAACCGAUACCAGUACAGAAAUGUACCCUUGGCAGCGGCGUUUUACAUGAGGAUCACCCAUGU,13.9 nM,20.1 nM,,
UUAUAUAUACAUGAGGAUCACCCAUGUGAUACCAGCCUGGAAACAGGCCCUUGGCAGCACAAAUACUCCAGAAAAUAUAAUAAAU,26.7 nM,199 nM,,
UUCUACAUGAGGAUCACCCAUGUGGGUGAUACCAGCACUUUUUGGUGCCCUUGGCAGCACAUGAGAAUACCGUACGAUCGGCGAU,,,265 nM,700 nM
UUAUUUAUAAUGGAUACCAGUGCUGUGGCCCGGCAUCCUGACAUGAGGAUCACCCAUGUGUACCCUUGGCAGCUGUUAUGGGUUU,22.6 nM,,,
AUAUGAUCAUGUGAUACCAGAAAUGGUAUUCCUCGCUGGAUUACAUGAGGAUCACCCAUGUUCCCUUGGCAGCAUAUGAUCAUAU,21.4 nM,269 nM,,

Sequence,apparent Kd [1],apparent Kd [2],apparent Kd [3],apparent Kd [4]
ACAUGAGGAUCACCCAUGUCUGCCACUGAUACCAGCGGAAGCCCACGCCCUUGGCAGCAGAACAUGAGGAUCACCCAUGUAGGCU,,,232 nM,198 nM
GAGGAUCAAGUAGAUACCAGCACAUGAGGAUCACCCAUGUAAUGGUGUCCCUCAAGAACGUGCCCUUGGCAGCUACUAUCAAAAU,16.3 nM,16.3 nM,,
ACGUCCGGAUUAAUCGUGGGCAUGGUCGAUACCAGUAUUUUAAUCUACCCUUGGCAGCGACAUGAGGAUCACCCAUGUGCGAUGA,16.7 nM,30.9 nM,,
UAUAUAUAUAGUGAUACCAGCAGAGAAAACGUUUAUCCUAACAUGAGGAUCACCCAUGUAUGCCCUUGGCAGCGUUAUAUAUAUA,24 nM,32.4 nM,,
UGUAACAUGAGGAUCACCCAUGUGAGUGAUACCAGAUUAGUAUUAGUCCCUUGGCAGCACAUUGGGCGAGUGUAUAGUCUAUGCG,,,154 nM,
AGCAUGUUAGCAGAUACCAGACGUUUUAUGAUCCAUGUAACAUGAGGAUCACCCAUGUAAGUCCCUUGGCAGCUGAAAUAAUGCA,,,155 nM,301 nM
AGUACUCGAACGGAUACCAGCCGGACAUGAGGAUCACCCAUGUCCUACCAUGUCUCGGUUGGCCCUUGGCAGCCGUUCGUGUACA,,,83.4 nM,234 nM
CGAAUACGAAUUGAUACCAGCAUGUUAACAUGAGGAUCACCCAUGUUAAGGAUAACAUAAUGCCCUUGGCAGCAACGUAAAUUCG,,,19.4 nM,13.4 nM
ACAUUAGUUGGCGAUACCAGCUAUAGGCCUUCUGGGCGACAUGAGGAUCACCCAUGUGAUGGCCCUUGGCAGCGCUGAUUGAUGU,,,151 nM,41.4 nM
AGUGUUAUAACUGAUACCAGACUUUUGCUUAUACAUGAGGAUCACCCAUGUAAAAUGGUUGUCCCUUGGCAGCAGAAGUUACACA,,,69.1 nM,327 nM
GAGCUGAUGUAGAGCGAAUAUACGAGAGAUACCAGUACAGAAAUGUACCCUUGGCAGCUCAACUUUACAUGAGGAUCACCCAUGU,13.8 nM,15.3 nM,,
ACAUGAGGAUGGGAUACCAGAUACAUGAGGAUCACCCAUACAUGAGGAUCACCCAUGUCCGUCCCUUGGCAGCCCAACAUGAGGA,169 nM,506 nM,,
UUUGAUAUGACAGAUACCAGCGUGUUGUUGAACAUGAGGAUCACCCAUGUAGUGAUCAAGCGCCCUUGGCAGCUGGUGUGUUAGG,,,125 nM,82.7 nM
UAACAUGAGGAUCACCCAUGUAUAGUCGAUACCAGCUCAAGGGAGAGCCCUUGGCAGCGACACUGGUAUCCAUGGGUGUGGAUAC,,,82.3 nM,81.3 nM
AUAUGAUCAUAGGAUACCAGAAAUGGUAUUCCUUUAUUUCUUACAUGAGGAUCACCCAUGUUCCCUUGGCAGCUUAUGAUCAUAU,126 nM,115 nM,,
AAGGUGAUCCCAGAUACCAGCUCAACAUGAGGAUCACCCAUGUACGGGACGAAAGUCCCGGGCCCUUGGCAGCUGGGUUGCCAAG,,,193 nM,123 nM
CAUGGGUGGGUGCUGCCACCCAUUGGUGAUACCAGCAUCGAAAGAUGCCCUUGGCAGCACCAACAUGAGGAUCACCCAUGUAAUA,,,118 nM,320 nM
AAUAACAUGAGGAUCACCCAUGUAAAAGAUACCAGAGUGAUGAUCCUCCCUUGGCAGCUUAAUAACGCUAUUGAUUACAAUAGCG,,,46.4 nM,108 nM
AACAAUGCACAUGAGGAUCACCCAUGUGAUACCAGCCGCAACAUAGGCCCUUGGCAGCAUGUGGGUAUAGAACGAUUUGGCUGAA,45.9 nM,78.3 nM,,
UUUUUCGCGUUUGAUACCAGCAGAGUUGUUCUGGUCUGGUACAUGAGGAUCACCCAUGUCUGCCCUUGGCAGCAAACGGGAGAAG,11.5 nM,14.7 nM,,
AGCGGAACGGAAGGGUCCCGAAAUUGUGAUACCAGCCUUGAAUCCGGCCCUUGGCAGCACAUGAGGAUCACCCAUGUACUGCGGU,13 nM,45 nM,,
ACCUCACUCUCUGAUACCAGCUAACAACAUGAGGAUCACCCAUGUCAGACUUGUAUUGAUAGCCCUUGGCAGCAGAGGUAACUGC,16.2 nM,31.3 nM,,
ACUCUGUCGGGUGAUACCAGCCUCGGCACAUCUCGCGCCGAACAUGAGGAUCACCCAUGUGGCCCUUGGCAGCACAUGACAAAUC,,,328 nM,83.1 nM
AUCGUACCUGAUGAUACCAGCAAGUGAUCAUAACAUGAGGAUCACCCAUGUAAUCAGUGAUGCCCUUGGCAGCAUAGUCGAUACA,,,164 nM,99.8 nM
GCAUGCGAUACCGAUACCAGCUACUCCAUGGCGCUCCACAUGAGGAUCACCCAUGUAAAUAGCCCUUGGCAGCGGUAUUGAGAUG,22.7 nM,315 nM,,
ACAUGAGGAUCACCCAUGUCAAGGCACGAUACCAGCUGAUCCGGUGGCCCUUGGCAGCGUCACGUUUGGUCCCGCGGAUGACACG,,,64.7 nM,108 nM
